KSHV LANA nucl = inhibitors of KSHV LANA binding to nucleosomes; actives 0.3% (n = 51,000); z-score (concentration not given with the values); FITC-LANA1-23 / chicken nucleosome fluorescence polarization; hits give low values; AID 720717;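 active means both repeat wells score below -2 in polarization z-score versus plate sample wells, excluding overly bright wells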
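Test system: purified chicken nucleosomes with FITC-labelled LANA N-terminal peptide (1-23); Input: 240 nM purified chicken nucleosomes (480 nM peptide binding sites), final; Medium: TEN-BT buffer, pH 7.5; Timing: 10–45 min, room temperature; Technique: fluorescence polarization, 480 nm excitation, 535 nm parallel and perpendicular emission; Replication: duplicates.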
BasE inh = blocks the Acinetobacter baumannii siderophore enzyme BasE; actives 0.1% (n = 84,000); inhibition, % (test concentration not listed); purified BasE, fluorescence polarization binding displacement; in the data active means inhibition above about 25%, passing the limit was not always enough
A number is an active result. An excerpt weighted towards active compounds, which were near 0.3% of everything screened.

What do the screens show for `O=C1CN(C(=O)c2ccc3c(c2)OCO3)c2ccccc2N1`?
BasE inh: inactive

What do the screens show for `Cc1ccc(Oc2ccc3c(c2)C(=O)N(CC2CCCO2)C3=O)cc1` (stereo not drawn)?
KSHV LANA nucl: inactive; BasE inh: inactive

Results for Cc1ccc(C)c(-n2nnnc2SCC(=O)N=c2sc3ccccc3n2C)c1 ?
BasE inh: inactive

Results for COc1ccc(C(=O)OCC(=O)NC2(C#N)CCCC2)cc1F ?
BasE inh: inactive

How did CCOC(=O)c1cc2c(=O)n3ccccc3nc2n(C2CCCCC2)c1=NC(=O)c1cccnc1 do in these assays?
KSHV LANA nucl: -2.6; BasE inh: inactive

Results for C=CCn1c(C)cc(C(=O)CSc2nnc3n2CCCCC3)c1C ?
BasE inh: inactive

What do the screens show for `Clc1ccc(OCCCc2nc(-c3cccnc3)n[nH]2)c(Cl)c1`?
BasE inh: 46

Results for CC1CCCC(C)N1C(=O)CN(C)S(=O)(=O)c1ccc2c(c1)OCCO2 (stereo not drawn) ?
BasE inh: inactive

Results for O=C(O)CCc1ccc(-c2ccc(F)cc2)n1CC1CCCO1 (stereo not drawn) ?
KSHV LANA nucl: inactive; BasE inh: inactive

What do the screens show for `O=C(O)CCC(C(=O)O)N1C(=O)/C(=C/C=C/c2ccco2)SC1=S` (stereo not drawn)?
KSHV LANA nucl: -2.2; BasE inh: inactive

What do the screens show for `CC1CCN(C(=O)c2ccccc2NC(=O)C(C)(C)C)CC1`?
KSHV LANA nucl: inactive; BasE inh: inactive

How did COC(=O)CC1SC(=O)NC1=S (stereo not drawn) do in these assays?
KSHV LANA nucl: -5.2; BasE inh: inactive

How did Cc1cc(NCCNc2ccccc2)c2ccc3ccccc3c2n1 do in these assays?
BasE inh: inactive

What do the screens show for `COCCCn1c(=O)[nH]c(=O)c2c(N)c(C(=O)c3ccccc3)sc21`?
BasE inh: inactive

How did Cc1ccc2c(c1)c1c3c(nccn32)CCC1 do in these assays?
KSHV LANA nucl: -3.2; BasE inh: inactive

What do the screens show for `CC(=O)NC(C)C1CC2CCC1C2` (stereo not drawn)?
BasE inh: inactive

What do the screens show for `CCCC(C)C(=O)Nc1ccc(-c2nc3ccccc3o2)cc1` (stereo not drawn)?
KSHV LANA nucl: -2.2; BasE inh: inactive

What do the screens show for `O=c1c(Br)cccc(Br)c1O`?
KSHV LANA nucl: inactive; BasE inh: inactive

How did Fc1ccc(-c2nc3n(n2)Cc2ccccc2-3)cc1 do in these assays?
KSHV LANA nucl: inactive; BasE inh: inactive

How did CCC(=O)c1ccc(OCc2cn3cc(Cl)ccc3n2)cc1 do in these assays?
BasE inh: inactive

What do the screens show for `COCCNC(=O)c1cc(Br)c(C)c(C)c1C`?
KSHV LANA nucl: -2.4; BasE inh: inactive

High-throughput results (PubChem)
